Bioassay records from PubChem BioAssay.
In the library only some 3.3% were active in any assay of this set; here they are far more common.
5-HT1A blocker – 5-HT1a (human) receptor antagonism; CHO 5-HT1a Ga15 NFAT-bla reporter, antagonist mode; P08908; actives 0.68% (n = 62,000); inhibition, % at 10 µM; AID 612;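 active means inhibition above the mean of all tested compounds plus 3 SD, cut at about 43% in these data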;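 further: receptor stimulated by 5-CT agonist at 100 nM near EC80; beta-lactamase reporter measured by ratiometric fluorescence of a cleavable substrate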
Target sequence (P08908 whole entry, looked up): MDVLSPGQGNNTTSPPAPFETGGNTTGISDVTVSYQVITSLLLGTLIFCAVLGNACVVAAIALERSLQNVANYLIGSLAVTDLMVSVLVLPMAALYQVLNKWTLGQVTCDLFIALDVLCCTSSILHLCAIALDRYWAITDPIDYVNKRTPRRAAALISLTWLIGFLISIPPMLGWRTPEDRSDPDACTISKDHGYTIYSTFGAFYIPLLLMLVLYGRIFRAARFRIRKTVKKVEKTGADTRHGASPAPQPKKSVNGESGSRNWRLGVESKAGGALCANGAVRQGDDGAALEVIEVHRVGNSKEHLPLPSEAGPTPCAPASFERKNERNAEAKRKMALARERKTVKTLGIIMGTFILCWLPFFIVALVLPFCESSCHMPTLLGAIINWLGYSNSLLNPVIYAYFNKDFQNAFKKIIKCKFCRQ
HEK293 NFkB inh – lowers PMA/ionomycin-induced NF-kB signal in HEK293 cells. HEK-293 NF-kB luciferase reporter, luminescence. inhibition, % at 3 µM. actives 0.21% (n = 62,000). AID 465;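 active means inhibition above the mean of all tested compounds plus 3 SD, cut at about 40% in these data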
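Material: HEK-293 cells with stable firefly luciferase reporter driven by four HIV NF-kB elements / Also added: PMA plus ionomycin mix as NF-kB-activating stimulus / Compound dosing: 3 µM once, 0.30% DMSO / Times: 1 h pretreatment, 16 h stimulation, 37 °C / Signal: luminescence / Evaluation: per-plate % inhibition versus controls / Benchmarks: DMSO and 10 µM reference inhibitor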
HTR1E antagonist – 5-HT1E (human) receptor antagonism. inhibition, % at 6 µM. AID 571. CHO 5-HT1E Ga15 NFAT-bla reporter, FRET, antagonist. actives 0.99% (n = 65,000). P28566;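 active means inhibition above a set limit, the mean inhibition across every tested compound plus 3 SD, cut at about 29% in these data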;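 further: signal is the 460 over 535 nm emission ratio of beta-lactamase substrate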
Jurkat tox 60K – cytotoxicity toward Jurkat cells; Jurkat E6.1 viability, ATP luminescence, 48 h; inhibition, % at 4 µM; actives 1.2% (n = 56,000);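 active means inhibition above the mean inhibition of all tested compounds plus 3 SD, cut at about 28% in these data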
5HT1E ag – agonists of human 5-HT1E serotonin receptor. P28566. CHO 5-HT1E Ga15 NFAT-bla reporter, FRET; 0% DMSO wells, 100% control agonist wells. activation, % at 6 µM. actives 0.69% (n = 65,000). AID 574;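 active means activation above a set limit, the screen-wide mean activation plus 3 SD, cut at about 8.5% in these data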
HTR1A agonist – 5-HT1a (human) receptor agonism; P08908; CHO 5-HT1a Ga15 NFAT-bla reporter, FRET ratio; 0% basal, 100% maximal reference agonist; activation, % at 10 µM; actives 0.56% (n = 65,000); AID 567;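 active means activation above the screen-wide mean activation plus 3 SD, cut at about 19% in these data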
Hits are given with their value; . = inactive; / = no result given.

SMILES | 5-HT1A blocker | HEK293 NFkB inh | HTR1E antagonist | Jurkat tox 60K | 5HT1E ag | HTR1A agonist
CC(C(=O)Nc1ccc2c(c1)OCO2)N(c1ccc(Cl)cc1)S(C)(=O)=O (configuration not stated) | . | . | . | . | . | .
CCC(NC(=O)Nc1nnc(C(F)(F)F)s1)(C(F)(F)F)C(F)(F)F | / | / | 66 | / | . | .
O=C(Nc1nc2ccccc2[nH]1)c1ccccc1F | . | 61 | . | 52 | . | .
CCOc1ccc(-c2nnc(-c3snc(-c4ccc(F)cc4)c3N=CN(C)C)o2)cc1 | . | . | . | . | . | .
Cn1c(O)c(C=Nc2ccc(Cc3ccncc3)cc2)c(=O)n(C)c1=O | / | / | . | / | . | .
Cc1ccc(C)c(N2CCN(Cc3nnnn3C3CCCCC3)CC2)c1 | . | . | . | . | 42 | .
CCOC(=O)c1[nH]c(C)c(C(=O)c2cc(F)ccc2F)c1C | 50 | 42 | 56 | 88 | . | .
CCOC(=O)N1CCC(NC(=O)c2ccc(CS(=O)(=O)c3ccccc3C)o2)CC1 | . | . | . | . | . | 39
Cc1nn(C)c(C)c1CNC(=O)c1nn2c(c1Cl)NC(c1cccs1)CC2C(F)(F)F (configuration not stated) | . | . | . | 41 | . | .
COCCOC(=O)c1c(C)n(C)c2ccc(OC(=O)C3CC3)cc12 | . | . | . | . | . | .
Cc1nn(-c2ccccc2)c2sc(C(=O)N3CCOCC3)cc12 | . | . | 36 | . | . | .
Nc1nc(CSc2n[nH]c(-c3ccccc3)n2)nc(Nc2ccccc2)n1 | . | . | 29.5 | . | . | .
Cc1ccc2c(c1)nnn2C1CCN(S(C)(=O)=O)CC1 | . | . | . | . | . | .
COc1ccc(NC(=O)c2cc(-c3ccccc3OC)on2)cc1 | . | . | . | 92 | . | .
CCn1c(CN2CCN(C(=O)c3ccco3)CC2)nc2c1c(=O)n(C)c(=O)n2C | . | . | . | . | . | .
COc1cc2c(cc1OC)C1=C(C#N)CC/C(=N\S(=O)(=O)c3ccccc3)N1CC2 | . | . | 66 | . | . | .
c1ccc(-c2nc(NCc3cccnc3)c3oc4ccccc4c3n2)cc1 | . | . | . | . | . | .
CSc1nc2sc3c(c2c2nnnn12)CCCC3 | / | / | . | / | 14.2 | .
CCOC(=O)C1CCN(Cc2ccc(O)c3ncccc23)CC1 | . | . | . | 43.2 | . | .
CCCCS(=O)(=O)/C=C\C1C2C=CC(C2)C1S(=O)(=O)CCCC (configuration not stated) | . | . | . | . | . | .
CCCCn1c(NC(=O)c2ccccc2Cl)c(C#N)c2nc3ccccc3nc21 | . | . | . | . | . | 27
Cc1nccn1-c1cc(C(C)C)c(C#N)c2nc3ccccc3n12 | / | / | . | / | . | .
O=S(=O)(c1ccccc1)N1CCN(c2nnnn2-c2ccccc2)CC1 | . | . | . | / | . | .
CCCCC(=O)NCCc1cc2c(OC)ccc(OC)c2[nH]c1=O | . | . | . | . | . | .
O=S(=O)(Nc1nccs1)c1ccc(NS(=O)(=O)c2cccs2)cc1 | . | . | . | . | . | .
SMILES | 5-HT1A blocker | HEK293 NFkB inh | HTR1E antagonist | Jurkat tox 60K | 5HT1E ag | HTR1A agonist
O=c1c2ccccc2nc(-c2ccco2)n1Cc1ccccc1 | . | . | . | / | . | .
Cn1cc(Br)c(C(=O)NC2CCCCC2)n1 | . | . | . | . | . | .
CN(C)c1nc(-c2ccccc2)c2cnn(Cc3ccccc3)c2n1 | . | . | . | . | . | .
CCn1ncc(C2=NOC(C(=O)Nc3c(C)n(C)n(-c4ccccc4)c3=O)C2)c1C (configuration not stated) | . | . | . | . | . | .
CCCCn1c(=O)[nH]c(=O)c2c1nc(-c1ccncc1)n2CCOC | . | . | . | . | . | 270
c1ccc(CC2CCN(c3nnnn3-c3ccccc3)CC2)cc1 | . | . | 32 | . | . | .
Cc1cccc(N2C(N)=C(C#N)C(C#N)(C#N)C2c2ccccc2)c1 (configuration not stated) | . | . | 42 | . | . | .
COc1ccc(OC)c(C(C)NC(=O)c2ccco2)c1 (configuration not stated) | . | . | . | 40 | . | .
CNC(=O)N(C1=NCC(C)(C)S1)c1ccc(F)c(Cl)c1 | . | . | 31 | 49 | . | .
COc1ccc(OC)c(NC(=O)CSCc2cnn(-c3ccccc3)c2-n2cccc2)c1 | 57 | . | . | . | . | .
CCCN1CCN(c2ncnc3c2nnn3Cc2ccccc2)CC1 | . | . | . | 62.6 | . | .
CCOC(=O)CSC1=C(C#N)C(c2ccc(C)o2)CC(=O)N1 (configuration not stated) | . | . | 43 | 99 | . | .
CCC(=O)N1CCN(c2ccc(NC(=O)c3cc4ccccc4o3)cc2Cl)CC1 | . | . | 35.8 | . | . | .
C#Cc1ccc(C(=O)Nc2cc(C(N)=O)ccc2N2CCOCC2)cc1 | . | . | . | . | . | .
O=C(CCn1c(=O)sc2ccccc21)NCc1ccccc1 | . | . | . | . | . | .
CN(C)CCCN1c2ccccc2Sc2ccc(C(F)(F)F)cc21 | / | / | . | / | 11.7 | .
Cc1cccc(OCc2nc(C)cc(=O)[nH]2)c1 | / | / | . | / | . | .
Cc1cc(C)cc(N(CC(=O)N2CCn3c2nc2ccccc23)S(=O)(=O)c2c(C)noc2C)c1 | . | . | . | . | . | .
CCOc1ccc(CCNC(=O)CN2CCN(Cc3ccccc3C)C2=O)cc1OCC | . | . | . | . | . | 47
COc1cc(NC(=O)c2cc(-c3cccs3)on2)cc(OC)c1OC | . | . | . | 64 | . | .
COc1ccccc1C1C=C(c2ccc(C)cc2)Nc2nnnn21 (configuration not stated) | . | . | . | 35.9 | . | .
CCOc1ccc(OCC)c(NC(=O)CN2CCN(c3cccc(C)c3C)CC2)c1 | . | . | . | / | 28 | .
CC(=O)Nc1ccc(S(=O)(=O)N2CCC(n3cnc4cc(F)ccc43)CC2)cc1 | . | . | . | . | . | .
CCCCNc1cc(C)nc(NCc2ccccc2)n1 | . | . | . | 34 | . | .
Cc1nn(C)cc1CNC(=O)c1cc2n(n1)C(C(F)(F)F)CC(c1cccs1)N2 (configuration not stated) | . | . | . | . | . | .
O=C(CC1Oc2ccccc2NC1=O)NCCc1ccccc1 (configuration not stated) | . | . | . | . | . | 48.7
Cc1[nH]c2ccc(C(=O)OCCN(C)C)cc2c1C | . | . | . | . | 31 | .
COc1ccc(-c2nc(N3CCOCC3)nc3nn4c(C)c(CCC(=O)O)c(C)nc4c23)cc1 | . | . | . | . | . | .
CS(=O)(=O)N(CC(=O)N1CCCCCC1)c1ccccc1 | . | . | . | . | 31.7 | .
